High-throughput results as filed in PubChem BioAssay.
An excerpt weighted towards active compounds, which were near 9.6% of everything screened.
PMI act = activators of human PMI, primary screen, biochemical, fluorescence intensity, near-Km mannose 6-phosphate | activation factor at 20 µM | Mannose-6-phosphate isomerase (Homo sapiens), P34949 | purified human PMI, coupled resazurin fluorescence, 20 min; stronger effect = higher value; 1 = vehicle control, 0 substrate-free wells | 190,000 compounds, 0.005% hits;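 active means activation factor of 2 or more at 20 µM, relative to plate controls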
Target sequence (P34949 whole entry, looked up): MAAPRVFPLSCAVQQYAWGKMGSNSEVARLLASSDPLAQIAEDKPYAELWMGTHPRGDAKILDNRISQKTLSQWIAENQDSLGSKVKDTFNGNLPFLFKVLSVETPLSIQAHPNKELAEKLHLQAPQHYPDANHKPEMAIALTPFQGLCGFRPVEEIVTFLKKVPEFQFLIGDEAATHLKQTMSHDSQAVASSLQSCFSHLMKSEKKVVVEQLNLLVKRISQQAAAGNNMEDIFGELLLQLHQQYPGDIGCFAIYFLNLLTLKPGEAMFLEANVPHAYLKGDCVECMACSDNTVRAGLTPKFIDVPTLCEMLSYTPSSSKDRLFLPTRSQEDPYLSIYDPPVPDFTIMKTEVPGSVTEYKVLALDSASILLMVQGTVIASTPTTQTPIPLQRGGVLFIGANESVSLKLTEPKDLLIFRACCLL
HCT116 PTEN-null = growth suppression of PTEN-null HCT116, primary screen, cell-based, CellTiter-Glo | HCT116 PTEN-null viability, 60 h; stronger effect = lower value | viability, % at 10 µM | 140,000 compounds, 1.2% hits | AID 827, 2007;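 active means viability at or below a set limit, 4 SD under the median of all tested compounds, cut at about 3.7% in these data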;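 further: PTEN knockout HCT116 line with beta catenin targeted HCT116 as companion control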
L major viab = Leishmania major promastigote growth inhibition, primary screen; 200,000 compounds, 9% hits; Leishmania major promastigotes, resazurin fluorescence viability; inhibition, % at 10 µM; in the data active means inhibition above about 50%;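 further: promastigotes grown with compound for 44 hours at 28 °C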
PMI act hi M6P = human PMI activators, high substrate, primary screen, biochemical, fluorescence intensity, near-saturating mannose 6-phosphate; Mannose-6-phosphate isomerase (Homo sapiens), P34949; coupled PMI enzyme assay, resazurin fluorescence, 20 min; stronger effect = higher value; 1 = untreated enzyme, 0 = substrate-free blank; activation factor at 20 µM; 190,000 compounds, 0.34% hits; AID 1216, 2008;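 active means activation factor of 2 or more at 20 µM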
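Material: human phosphomannose isomerase with PGI, G6PDH, diaphorase coupling enzymes; amount: PMI at 15 ng/mL final; also added: Mannose-6-phosphate 1.0 mM (near-saturating) plus 0.22 mM NADP+; incubation: enzyme reaction with compound 20 min at room temperature; signal: resorufin fluorescence (Ex 544/Em 590 nm) from resazurin via diaphorase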
HCT116 bCat-KO = primary screen for growth suppressors in beta-catenin knockout HCT116 cells (colon tumor, human). HCT116 beta-catenin knockout viability, CellTiter-Glo, 60 h; stronger effect = lower value. viability, % at 10 µM. 140,000 compounds, 1.5% hits. AID 818, 2007;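 active means viability at or under a set limit, the compound median less 4 SD, cut at about 6% in these data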;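 further: 0% = Hyamine 1622 control at 20 µM and 100% = untreated cell control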
Active calls of the source: *; nt = not tested or not shown.

SMILES	PMI act	HCT116 PTEN-null	L major viab	PMI act hi M6P	HCT116 bCat-KO
CC(Oc1ccc2ccc(=O)oc2c1)C(=O)c1ccccc1 (configuration not stated)	1.1	101	69*	1.1	95
CCOC(=O)C(CCCCCOc1ccccc1[N+](=O)[O-])C(=O)OCC	0.9	85	22	1	79
CCC(C)n1c(SCC(=O)NC(=O)Nc2ccc3c(c2)OCCO3)nc2ccccc2c1=O (configuration not stated)	0.8	53	86*	0.8	61
CCN(CC(O)COc1ccc(OCC(O)CN(CC)C2CCCCC2)cc1)C1CCCCC1 (configuration not stated)	nt	76	100*	nt	82
COCCN(C)Cc1cn(-c2ccc(F)cc2F)nc1-c1ccccc1C	1.1	nt	11	1	nt
Cc1ccc(S(=O)(=O)Cc2ccc(C(=O)N3CCN(Cc4ccccc4)CC3)o2)cc1	0.9	86	99*	0.9	86
COc1ccc(C2C(C#N)=C(N)OC3=C2C(=O)CCC3)cc1Cn1cc([N+](=O)[O-])cn1 (configuration not stated)	0.9	76	2	1	76
CC(C)c1ccc(-c2cc(C(=O)N3N=C(C(F)F)CC3(O)C(F)F)c3ccccc3n2)cc1 (configuration not stated)	0.7	4	93*	0.8	7
CCOc1cc(CNCC(C)C)c(Cl)cc1OCC(=O)Nc1ccccc1	0.9	nt	82*	0.9	nt
Cc1ccccc1N=C1NC(=O)CS1	1	100	-1	1	102
CCN(CC)CCCNc1nc(-c2ccccc2)nc2ccccc12	1.2	67	72*	1.2	61
O=C(N/N=C/c1cc(Cl)cc([N+](=O)[O-])c1O)NC12CC3CC(CC(C3)C1)C2	1.1	62	0	1.2	69
CCCC(=O)Nc1ccc(C(=O)N/N=C/c2ccc([N+](=O)[O-])o2)cc1	1	1.9*	99*	0.7	2.7*
COc1ccccc1N1CCN(S(=O)(=O)c2cccs2)CC1	0.9	91	54*	1	87
O=S(=O)(NC1CC1)c1ccc(S(=O)(=O)N2CCCc3ccccc32)cc1	0.9	77	95*	0.9	69
C=CC[n+]1c(/C=C2\C=Cc3cc(C)ccc3N2CC)ccc2ccccc21	0.8	nt	100*	0.9	nt
COC(c1ccccc1)c1nnc(CCC(=O)NCCC(C)C)o1 (configuration not stated)	1	nt	-6	1	nt
CN(Cc1ccccc1)c1ccc(N2C(=O)CCCC2=O)cc1[N+](=O)[O-]	1	94	81*	1	91
COc1ccc2c(c1)[nH]c1c(=O)n(CCCN3CCOCC3)cnc12	1	94	1	1	104
COc1ccc(C(=O)c2ccccc2)c(OCC(=O)N(C)C)c1	0.9	nt	-7	1	nt
Cc1ccsc1/C=N/NC(=O)CNC(=O)c1ccc(S(=O)(=O)N(C)C)cc1	1	nt	52*	1	nt
Cc1c(C(=O)O)cccc1-n1c(C)cc(/C=N/NC(=O)c2cc3ccccc3o2)c1C	1	103	56*	0.9	96
COc1ccc(CC(C)N2CCN(c3ccccc3)CC2)cc1OC (configuration not stated)	1	64	78*	1.1	63
COc1cc(/C=C2\SC(N3CCc4ccccc4C3)=NC2=O)cc(OC)c1OC	0.9	85	54*	1.1	78
C/C(=N\NC(=O)c1ccc(CN2CCOCC2)cc1)c1ccc([N+](=O)[O-])cc1	0.9	98	77*	1	96
SMILES	PMI act	HCT116 PTEN-null	L major viab	PMI act hi M6P	HCT116 bCat-KO
C/C(=C\c1ccccc1)C(=O)Nc1ccc(S(=O)(=O)Nc2ncccn2)cc1	1.2	nt	-9	1.1	nt
CC(=O)/C(=C/c1ccccc1)C(=O)Nc1ccccc1C	1.1	nt	96*	1	nt
COc1ccc2nc(NC(=O)c3cccc(S(=O)(=O)N4CCOCC4)c3)sc2c1	0.9	72	22	0.9	78
Cc1cccc(C)c1NS(=O)(=O)c1ccc(F)cc1	1	96	3	1	102
O=C(Nc1ccc(Cl)c(C(F)(F)F)c1)NC1CC2CCCC(C1)N2C1CC1 (configuration not stated)	nt	nt	60*	nt	nt
O=C(CN1CCCCC1)Nc1cccc(Cl)c1	1.2	nt	13	1.1	nt
CN(/N=C\c1ccc(O)c(O)c1)c1nc(-c2ccccc2)cc(-c2ccccc2)n1	0.7	33	100*	1	29
O=C(Nc1ccc(Cl)cc1)N1CCSc2ccccc21	0.9	101	90*	0.9	100
C=CCN(CC=C)S(=O)(=O)c1ccc2nc(NC(=O)C3CCCO3)sc2c1 (configuration not stated)	1	82	68*	1	79
Cc1ccc(NC(=O)c2ccc([N+](=O)[O-])o2)c(C)c1	1	nt	94*	0.9	nt
Nc1nc(Nc2ccc(Cl)cc2)nc2ccccc12	1	22	93*	1	17
CC1CCN(S(=O)(=O)c2cccc(C(=O)NCc3ccco3)c2)CC1	1	105	6	1	95
CCOc1nc(N=C(N)N)nc2c(C)cccc12	0.8	56	100*	0.8	59
CC1CCN(CCCNC(=O)c2ccc3c(=O)n(CCc4ccccc4)c(=O)[nH]c3c2)CC1	1	78	97*	1	76
CCCCCn1c(=O)[nH]c2cc(C(=O)NCCCN3CCCCC3)ccc2c1=O	1.1	64	6	1.1	66
Cc1cc(C(=O)CSc2nncs2)c(C)n1Cc1ccco1	1	nt	6	0.9	nt
CCN1CCN(c2cc(C)c3cc(NC(=S)N4CCCC(C)C4)ccc3n2)CC1 (configuration not stated)	1	nt	96*	0.9	nt
CC(=O)c1cccc(NC(=O)c2ccc(C)o2)c1	1.2	nt	4	1.1	nt
CCN1CCc2c(OCc3ccccc3)cccc2C1=O	1.2	nt	-9	1.2	nt
Fc1ccc(C(c2nnnn2C2CCCC2)N(Cc2ccco2)CC2CCCO2)cc1 (configuration not stated)	0.8	64	78*	1	64
Cc1oc(-c2ccccc2)cc1C(=O)Nc1ccc(N(C)C)cc1	0.9	87	4	0.9	92
Cc1ccc(C(C(=O)NC2CCCCC2)N(Cc2ccco2)C(=O)C2COc3ccccc3O2)o1 (configuration not stated)	1	77	19	1	86
COC(=O)c1ccc(C(=O)OC)c(NC(=O)c2cc3ccccc3o2)c1	nt	nt	-6	nt	nt
C#CCn1c(=NC(=O)c2ccc(S(=O)(=O)N3CCc4ccccc4C3)cc2)sc2cc(S(N)(=O)=O)ccc21	1.3	1.5*	-4	1.5	1.4*
Cc1cc(C)c2[nH]c(=O)c(CN(Cc3nnnn3C3CCCC3)C3CCCCC3)cc2c1	1.1	69	29	1	78
